{
  "source": "ChEMBL document CHEMBL2021785",
  "about": "“Compounds of Alpinia katsumadai as potential efflux inhibitors in Mycobacterium smegmatis” (2012)",
  "key": {"[1]": {"test_system": "Mycolicibacterium smegmatis MC2 155", "assay": "Inhibition of Multidrug resistance efflux pump in Mycobacterium smegmatis mc2 155 assessed as modulation of EtBr-mediated antibacterial activity measuring ratio of EtBr MIC to EtBr and compound MIC at 4 mg/L after 72 hrs by MTT assay", "method_in_brief": "(§1)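 Checkerboard-type modulation by broth dilution in MHB with DMSO-dissolved modulators: either modulator held constant (half its MIC) with two-fold serially diluted antibiotic/EtBr, or antibiotic fixed with modulator serially diluted. Final inoculum 5 × 10^5 cfu/mL, 37 °C, 72 h, MTT read-out. Modulation factor quantifies shift in antibiotic/EtBr MIC; FICI assesses combination effect.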"}, "[2]": {"test_system": "Mycolicibacterium smegmatis MC2 155", "assay": "Inhibition of Multidrug resistance efflux pump in Mycobacterium smegmatis mc2 155 assessed as modulation of isoniazid-mediated antibacterial activity measuring ratio of isoniazid MIC to isoniazid and compound MIC at 4 mg/L after 72 hrs by MTT assay", "method_in_brief": "as §1"}, "[3]": {"test_system": "Mycolicibacterium smegmatis", "assay": "Antibacterial activity against Mycobacterium smegmatis mc2 155 after 72 hrs by MTT assay", "assay_type": "functional", "conditions": "str. MC2 155, 72 h", "method_in_brief": "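Broth dilution in Mueller-Hinton broth; compounds dissolved in DMSO, two-fold serial dilutions; inoculum adjusted to McFarland 0.5 and diluted to final 5 × 10^5 cfu/mL; cells pre-grown on Columbia blood agar with 5% horse blood, 37 °C, 72 h. Plates incubated 37 °C for 72 h; MIC read after MTT as lowest concentration inhibiting growth.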"}, "[4]": {"test_system": "Mycolicibacterium smegmatis MC2 155", "assay": "Inhibition of Multidrug resistance efflux pump in Mycobacterium smegmatis mc2 155 assessed as modulation of rifampicin-mediated antibacterial activity measuring ratio of rifampicin MIC to rifampicin and compound MIC at 4 mg/L after 72 hrs by MTT assay", "method_in_brief": "as §1"}, "[5]": {"test_system": "Mycolicibacterium smegmatis MC2 155", "assay": "Inhibition of Multidrug resistance efflux pump in Mycobacterium smegmatis mc2 155 assessed as modulation of EtBr-mediated antibacterial activity measuring reduction in MIC at 1/2 of MIC after 72 hrs by MTT assay relative to control", "method_in_brief": "as §1"}, "[6]": {"test_system": "Mycolicibacterium smegmatis MC2 155", "assay": "Inhibition of Multidrug resistance efflux pump in Mycobacterium smegmatis mc2 155 assessed as modulation of rifampicin-mediated antibacterial activity measuring reduction in MIC at 1/2 of MIC after 72 hrs by MTT assay relative to control", "method_in_brief": "as §1"}, "[7]": {"test_system": "Mycolicibacterium smegmatis MC2 155", "assay": "Inhibition of Multidrug resistance efflux pump in Mycobacterium smegmatis mc2 155 assessed as modulation of rifampicin-mediated antibacterial activity measuring ratio of rifampicin MIC to rifampicin and compound MIC at 64 mg/L after 72 hrs by MTT assay", "method_in_brief": "as §1"}, "[8]": {"test_system": "Mycolicibacterium smegmatis MC2 155", "assay": "Inhibition of Multidrug resistance efflux pump in Mycobacterium smegmatis mc2 155 assessed as modulation of EtBr-mediated antibacterial activity measuring fractional inhibitory concentration index at 64 mg/L after 72 hrs by MTT assay", "method_in_brief": "as §1"}, "[9]": {"test_system": "Mycolicibacterium smegmatis MC2 155", "assay": "Inhibition of Multidrug resistance efflux pump in Mycobacterium smegmatis mc2 155 assessed as modulation of rifampicin-mediated antibacterial activity measuring fractional inhibitory concentration index at 64 mg/L after 72 hrs by MTT assay", "method_in_brief": "as §1"}, "[10]": {"test_system": "Mycolicibacterium smegmatis MC2 155", "assay": "Inhibition of Multidrug resistance efflux pump in Mycobacterium smegmatis mc2 155 assessed as modulation of ethambutol-mediated antibacterial activity measuring reduction in MIC at 1/2 of MIC after 72 hrs by MTT assay relative to control", "method_in_brief": "as §1"}, "[11]": {"test_system": "Mycolicibacterium smegmatis MC2 155", "assay": "Inhibition of Multidrug resistance efflux pump in Mycobacterium smegmatis mc2 155 assessed as EtBr accumulation measuring relative fluorescence at half the MIC measured for 60 mins by spectrophotometry relative to control", "method_in_brief": "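Overnight 7H9/ADC culture (37 °C, 100 rpm) centrifuged and resuspended in PBS with 0.05% Tween 80 to OD600 0.4. Cells mixed 1:1 with test solutions containing 0.5 mg/L EtBr and 0.4% glucose, compounds from MIC down to 1/16 MIC. Fluorescence (ex 531/em 590 nm) read every 50 s at 37 °C for 60 min; repeated at least three times.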"}, "[12]": {"test_system": "Mycolicibacterium smegmatis MC2 155", "assay": "Inhibition of Multidrug resistance efflux pump in Mycobacterium smegmatis mc2 155 assessed as modulation of isoniazid-mediated antibacterial activity measuring ratio of isoniazid MIC to isoniazid and compound MIC at 64 mg/L after 72 hrs by MTT assay", "method_in_brief": "as §1"}, "[13]": {"test_system": "Mycolicibacterium smegmatis MC2 155", "assay": "Inhibition of Multidrug resistance efflux pump in Mycobacterium smegmatis mc2 155 assessed as modulation of ethambutol-mediated antibacterial activity measuring ratio of ethambutol MIC to ethambutol and compound MIC at 64 mg/L after 72 hrs by MTT assay", "method_in_brief": "as §1"}, "[14]": {"test_system": "Mycolicibacterium smegmatis MC2 155", "assay": "Inhibition of Multidrug resistance efflux pump in Mycobacterium smegmatis mc2 155 assessed as modulation of ciprofloxacin-mediated antibacterial activity measuring ratio of ciprofloxacin MIC to ciprofloxacin and compound MIC at 64 mg/L after 72 hrs by MTT assay", "method_in_brief": "as §1"}, "[15]": {"test_system": "Mycolicibacterium smegmatis MC2 155", "assay": "Inhibition of Multidrug resistance efflux pump in Mycobacterium smegmatis mc2 155 assessed as modulation of EtBr-mediated antibacterial activity measuring ratio of EtBr MIC to EtBr and compound MIC at 64 mg/L after 72 hrs by MTT assay", "method_in_brief": "as §1"}, "[16]": {"test_system": "Mycolicibacterium smegmatis MC2 155", "assay": "Inhibition of Multidrug resistance efflux pump in Mycobacterium smegmatis mc2 155 assessed as inhibition of EtBr efflux measuring normalized fluorescence at half the MIC measured for 60 mins by spectrophotometry relative to control"}, "[17]": {"test_system": "Mycolicibacterium smegmatis MC2 155", "assay": "Inhibition of Multidrug resistance efflux pump in Mycobacterium smegmatis mc2 155 assessed as modulation of EtBr-mediated antibacterial activity measuring ratio of EtBr MIC to EtBr and compound MIC at 2 mg/L after 72 hrs by MTT assay", "method_in_brief": "as §1"}, "[18]": {"test_system": "Mycolicibacterium smegmatis MC2 155", "assay": "Inhibition of Multidrug resistance efflux pump in Mycobacterium smegmatis mc2 155 assessed as modulation of isoniazid-mediated antibacterial activity measuring ratio of isoniazid MIC to isoniazid and compound MIC at 2 mg/L after 72 hrs by MTT assay", "method_in_brief": "as §1"}, "[19]": {"test_system": "Mycolicibacterium smegmatis MC2 155", "assay": "Inhibition of Multidrug resistance efflux pump in Mycobacterium smegmatis mc2 155 assessed as modulation of rifampicin-mediated antibacterial activity measuring ratio of rifampicin MIC to rifampicin and compound MIC at 2 mg/L after 72 hrs by MTT assay", "method_in_brief": "as §1"}},
  "data": [
    {"smiles": "CC/C=C\\C/C=C\\C/C=C\\CCCCCCCC(=O)O", "note": "[LINOLENIC ACID]", "values": [
      {"measurement": "Ratio", "setting": "[1]", "value": 4},
      {"measurement": "Ratio", "setting": "[2]", "value": 1},
      {"measurement": "MIC", "setting": "[3]", "value": 8, "unit": "µg/mL"},
      {"measurement": "Ratio", "setting": "[4]", "value": 4},
      {"measurement": "fold change (FC)", "setting": "[5]", "value": 4},
      {"measurement": "fold change (FC)", "setting": "[6]", "value": 4}
    ]},
    {"smiles": "O=C1C[C@@H](c2ccccc2)Oc2cc(O)cc(O)c21", "note": "[PINOCEMBRIN]", "values": [
      {"measurement": "Ratio", "setting": "[7]", "value": 2},
      {"measurement": "fractional inhibitory concentration index (FICI)", "setting": "[8]", "value": 0.5},
      {"measurement": "fractional inhibitory concentration index (FICI)", "setting": "[9]", "value": 1.5},
      {"measurement": "fold change (FC)", "setting": "[10]", "value": 2},
      {"measurement": "RFU", "setting": "[11]", "value": 11200},
      {"measurement": "Ratio", "setting": "[12]", "value": 1},
      {"measurement": "Ratio", "setting": "[13]", "value": 2},
      {"measurement": "MIC", "setting": "[3]", "value": 128, "unit": "µg/mL"},
      {"measurement": "Ratio", "setting": "[14]", "value": 1},
      {"measurement": "fold change (FC)", "setting": "[5]", "value": 4},
      {"measurement": "Ratio", "setting": "[15]", "value": 4},
      {"measurement": "normalized EtBr fluorescence relative to control", "setting": "[16]", "value": 0.765}
    ]},
    {"smiles": "CCCCC/C=C\\C/C=C\\CCCCCCCC(=O)O", "note": "[LINOLEIC ACID]", "values": [
      {"measurement": "Ratio", "setting": "[17]", "value": 2},
      {"measurement": "MIC", "setting": "[3]", "value": 4, "unit": "µg/mL"},
      {"measurement": "Ratio", "setting": "[18]", "value": 1},
      {"measurement": "Ratio", "setting": "[19]", "value": 2}
    ]},
    {"smiles": "CCCCCCCCCCCCCCCCCC(=O)O", "note": "[STEARIC ACID]", "values": [
      {"measurement": "Ratio", "setting": "[12]", "value": 0.5},
      {"measurement": "MIC", "setting": "[3]", "value": "≥ 128", "unit": "µg/mL"},
      {"measurement": "Ratio", "setting": "[15]", "value": 1}
    ]},
    {"smiles": "O[C@@H](CCc1ccccc1)C[C@H](O)/C=C/c1ccccc1", "values": [
      {"measurement": "Ratio", "setting": "[7]", "value": 4},
      {"measurement": "fractional inhibitory concentration index (FICI)", "setting": "[8]", "value": 0.25},
      {"measurement": "fractional inhibitory concentration index (FICI)", "setting": "[9]", "value": 0.75},
      {"measurement": "RFU", "setting": "[11]", "value": 16500},
      {"measurement": "Ratio", "setting": "[12]", "value": 2},
      {"measurement": "Ratio", "setting": "[13]", "value": 2},
      {"measurement": "MIC", "setting": "[3]", "value": "≥ 128", "unit": "µg/mL"},
      {"measurement": "Ratio", "setting": "[14]", "value": 2},
      {"measurement": "fold change (FC)", "setting": "[5]", "value": 4},
      {"measurement": "fold change (FC)", "setting": "[6]", "value": 4},
      {"measurement": "Ratio", "setting": "[15]", "value": 8},
      {"measurement": "normalized EtBr fluorescence relative to control", "setting": "[16]", "value": 0.746}
    ]},
    {"smiles": "O=C(O)c1cn(C2CC2)c2cc(N3CCNCC3)c(F)cc2c1=O", "note": "[CIPROFLOXACIN]", "values": [
      {"measurement": "MIC", "setting": "[3]", "value": 0.125, "unit": "µg/mL"}
    ]},
    {"smiles": "NNC(=O)c1ccncc1", "note": "[ISONIAZID]", "values": [
      {"measurement": "MIC", "setting": "[3]", "value": 4, "unit": "µg/mL"}
    ]},
    {"smiles": "CO[C@H]1/C=C/O[C@@]2(C)Oc3c(C)c(O)c4c(O)c(c(/C=N/N5CCN(C)CC5)c(O)c4c3C2=O)NC(=O)/C(C)=C\\C=C\\[C@H](C)[C@H](O)[C@@H](C)[C@@H](O)[C@@H](C)[C@H](OC(C)=O)[C@@H]1C", "note": "[RIFAMPIN]", "values": [
      {"measurement": "MIC", "setting": "[3]", "value": 32, "unit": "µg/mL"}
    ]}
  ]
}
